PvdQ inh: P. aeruginosa PvdQ acylase inhibitors, primary screen, biochemical, fluorescence, plate reader and imaging, single point. inhibition, % at 10 µM. hit rate 0.063% among 340,000. PvdQ acylase [Pseudomonas aeruginosa LESB58]. purified PvdQ acylase; in the data active = inhibition above about 30%, passing the limit was not always enough; inconclusive = no clear call, values can overlap the other calls
Xi reactivation: activators of inactive X chromosome reactivation, primary screen, imaging, XiGFP fibroblasts, GFP high-content imaging, set 2; XiGFP mouse fibroblasts, % GFP-positive cells imaging, 3 d; cells co-treated with 5-aza-dC sensitizer; scaled so ellipticine positive control = 100%; activation, % at 7.58 µM; hit rate 0.055% among 360,000;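 active = mean normalized replicate activation at least 10% and every replicate at or above 10%; inconclusive = only one of the two criteria met; inactive = mean below 10% and not all replicates reach 10%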
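Assay system – SV40-immortalized XiGFP fibroblast cells, line 68-5-11 · Buffer or medium – DMEM supplemented with 5-aza-dC as sensitizing agent · Dosing – one concentration, pinned · Benchmarks – positive control ellipticine, 6 µM final · Times – 3 days compound exposure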
SR-BI DiI-HDL act: activators of SR-BI mediated DiI-HDL uptake, primary screen, ldlA[mSR-BI] CHO cells, DiI fluorescence; hit rate 0.096% among 320,000; activation, % at 12.5 µM; 3 h; 100 = double the neutral-control signal; AID 504775, 2011;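 active = mean replicate activation of at least 60% and every replicate at or above 60%; inconclusive = mean or all-replicate condition met, but not both; inactive = mean below 60% and not all replicates reaching 60%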
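Test system: SR-BI-overexpressing, LDLR-lacking CHO cells; Medium: Ham's F12 with 0.5% BSA, HEPES 25 mM, pH 7.4; Schedule: 3 h, 37 °C; Technique: bottom-read fluorescence, 550/595 nm.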
Ecoli rRNA inh: reduced GFP signal of wild-type E. coli, primary screen, bacterial rRNA inhibitor project, GFP/RFP fluorescence, OD600, single point; E. coli WT GFP vs humanized-ribosome RFP mutants, 24 h; hits give low values; DMSO median 0, no signal -100; GFP signal change (wild-type ribosome), % (concentration not given with the values); hit rate 1.6% among 350,000;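 active = significant combined selectivity score with lowered wild-type GFP, culture density cut under 30%, mutant RFP and density less affected; inactive = any of these conditions unmet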
dFosB act: activators of delta FosB homodimer, primary screen, biochemical, fluorescence polarization, TAMRA-CDK5 oligo, single point; hit rate 0.99% among 340,000; activation, % at 25 µM; purified delta FosB; percent of positive-control signal above neutral wells;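 active = mean activation above about 17%, with every replicate also reaching it, limit read from the data, passing the limit was not always enough; inconclusive = only one of the two conditions met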
SR-BI HDL uptake: inhibitors of SR-BI mediated HDL lipid uptake, primary screen, ldlA[mSR-BI] cells, fluorescence, single point; ldlA[mSR-BI] CHO cells, DiI-HDL uptake fluorescence, 3 h; inhibition, % at 12.5 µM; hit rate 0.96% among 320,000; AID 488896, 2010;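 active = mean replicate inhibition of at least 70% and a set share of replicates each scoring 70 or more; inconclusive = meets just one of the two criteria; inactive = fails both criteria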
Target sequence (Q61009 whole entry, looked up): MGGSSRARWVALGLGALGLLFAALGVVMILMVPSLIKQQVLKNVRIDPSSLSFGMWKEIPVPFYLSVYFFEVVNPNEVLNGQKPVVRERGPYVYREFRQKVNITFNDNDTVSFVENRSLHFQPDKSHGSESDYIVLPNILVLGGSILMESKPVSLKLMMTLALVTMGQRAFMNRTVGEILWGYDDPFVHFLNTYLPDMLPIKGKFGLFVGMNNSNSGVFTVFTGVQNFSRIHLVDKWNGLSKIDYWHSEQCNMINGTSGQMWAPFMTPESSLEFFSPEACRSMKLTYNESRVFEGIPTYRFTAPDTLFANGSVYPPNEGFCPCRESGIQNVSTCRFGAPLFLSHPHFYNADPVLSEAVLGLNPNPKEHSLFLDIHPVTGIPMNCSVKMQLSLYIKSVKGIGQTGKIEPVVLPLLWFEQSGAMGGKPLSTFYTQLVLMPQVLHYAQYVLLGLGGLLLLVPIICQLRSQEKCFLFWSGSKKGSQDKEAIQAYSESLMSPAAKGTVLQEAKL
Each line names hits and unclear results; the compound was inactive in the other large screens. Hits are enriched below; roughly 2.6% of the tested compounds scored in any of these assays.

NC(=S)NNc1c(F)c(F)c(F)c(F)c1F	Ecoli rRNA inh -26
CCOC(=O)Nc1ccc(NC(=O)c2ccccc2F)cc1	none
Cc1ccc(NC(=O)Cn2nnc(C(=O)NCc3cccs3)c2N)cc1Cl	none
Cc1ccc(F)cc1NC(=O)CCc1c(C)nn(-c2ccc(N3CCCCC3)nn2)c1C	SR-BI HDL uptake 81
S=c1[nH]nc(C(c2ccccc2)C2CCCCC2)o1 (configuration not stated)	Ecoli rRNA inh -27 (no result: SR-BI DiI-HDL act, SR-BI HDL uptake)
C/C=C(\C)C(=O)Nc1cccc(C2=NOC3(C2)C[C@@H](C(N)=O)N(C(=O)c2cc([N+](=O)[O-])cc([N+](=O)[O-])c2C)C3)c1 (some centres not stated)	none
C=CCOc1cccc(C(=O)N2CCCC(Nc3ccc(F)cc3)C2)c1 (configuration not stated)	Ecoli rRNA inh -26
COc1ccccc1C(=O)Nc1ccc(C)cc1C(=O)c1ccccc1	none (no result: Ecoli rRNA inh)
COc1cc(NC(=O)c2ccco2)ccc1NC(=O)C(C)C	none (no result: Xi reactivation, Ecoli rRNA inh)
C[C@@H]1CN([C@H](C)CO)C(=O)c2cc(NC(=O)C3CC3)ccc2O[C@H]1CN(C)Cc1ccc(C(F)(F)F)cc1	none (no result: PvdQ inh, SR-BI DiI-HDL act, dFosB act, SR-BI HDL uptake)
CC(=O)NC1CC2CCCC(C1)N2C(=O)Nc1cccc(C)c1 (configuration not stated)	none
COc1cc(/C=N/Nc2ccccn2)cc(OC)c1O	none
COC(=O)C1=C(C)NC(C)=C(C(=O)OC)C1/C=C/c1ccccc1	Ecoli rRNA inh -32 (no result: Xi reactivation)
COc1ccc(-c2nnc(SCc3ccccc3F)o2)cc1	none (no result: Xi reactivation, Ecoli rRNA inh)
O=C(COC(=O)c1cc([N+](=O)[O-])ccc1N1CCOCC1)c1ccc(F)cc1	SR-BI HDL uptake 84
COc1ccc(/C=C(/C#N)C(=O)Nc2ccccc2C)cc1C(=O)O	none
CCNc1ccc(S(=O)(=O)N2CCOCC2)cc1NCC(=O)Nc1cccc(Br)c1	none (no result: PvdQ inh, SR-BI DiI-HDL act, dFosB act, SR-BI HDL uptake)
COc1ccc(/C=C(/C#N)C(=O)Nc2ccc(C)cc2C)cc1C(=O)O	SR-BI DiI-HDL act 65.5 (no result: Xi reactivation, Ecoli rRNA inh)
C=CCC[C@@H](Cc1ccc(F)cc1)C(=O)OC[C@H](C)NC(=O)[C@H](CC=C)CC(=O)N(CCO)Cc1ccccc1	none
Cn1ccc(C(=O)N/N=C/c2ccccc2[N+](=O)[O-])n1	none
Cn1nc(C(F)(F)F)c2cc(C(=O)Nc3ccc(F)c(Cl)c3)sc21	Ecoli rRNA inh -30, SR-BI HDL uptake inconclusive
CC(=O)NNc1cccc(Cl)n1	none (no result: Xi reactivation, Ecoli rRNA inh)
COCCn1nnnc1C(c1cccs1)N1CCN(c2cc(C)ccc2C)CC1 (configuration not stated)	none (no result: Xi reactivation, Ecoli rRNA inh)
O=C(O)c1ccccc1C(=O)N1CCc2c([nH]c3ccccc23)C1C(F)(F)F (configuration not stated)	Ecoli rRNA inh -30 (no result: PvdQ inh, SR-BI DiI-HDL act, dFosB act, SR-BI HDL uptake)
Cc1cc(C(=O)N/N=C/c2c(CO)cnc(C)c2O)c2ccccc2n1	none
N#CC(c1ccc(Cl)nn1)c1c(F)cccc1Cl (configuration not stated)	PvdQ inh 66
Cc1nc2c(C)cccn2c1/C(O)=C1\C(=O)C(=O)N(CCN(C)C)C1c1cccs1 (configuration not stated)	Ecoli rRNA inh -26 (no result: Xi reactivation)
CCOc1ccccc1NC(=O)c1ccc(OCC(=O)N2CCOCC2)c(OC)c1	none
O=C(CCSc1nc2ccccc2s1)N/N=C/c1c(O)ccc2ccccc12	dFosB act 21, SR-BI HDL uptake 105
CN(CC(=O)Nc1ccc(Cl)c(Cl)c1)CC(=O)Nc1ccc2c(c1)OCO2	Xi reactivation 120 (no result: Ecoli rRNA inh)
O=C(Nc1nnc(-c2ccncc2)o1)c1ccccc1	Ecoli rRNA inh -35
COc1ccc2ccccc2c1/C=N/NC(=O)c1cccc(Br)c1	none (no result: Ecoli rRNA inh)
Cn1c(=O)c2ncn(CC(=O)Nc3cccc(-c4nc5ccccc5s4)c3)c2n(C)c1=O	dFosB act 78 (no result: Xi reactivation, Ecoli rRNA inh)
Cc1ccc(CN2CC(C(=O)N3CC(C)CC(C)C3)CC2=O)cc1 (configuration not stated)	none
Cc1ccc(NC(=O)Nc2cc(C)on2)cc1	none
Cc1nn(-c2ccccc2)c2[nH]c(=O)c(CNCc3ccc4c(c3)OCO4)cc12	none (no result: Xi reactivation, Ecoli rRNA inh)
C=CCn1c(CCSCc2ccc(OC)c(C)c2)n[nH]c1=S	Ecoli rRNA inh -19
O=C(N/N=C/c1cccc([N+](=O)[O-])c1O)c1cccs1	SR-BI HDL uptake 98
Cc1ccc(NC(=S)c2nc3ccccc3[nH]2)cc1	SR-BI HDL uptake 77 (no result: Xi reactivation, Ecoli rRNA inh)
CC1(C)CC(N2CCCCC2)=CC(=[N+]2CCCCC2)C1	Ecoli rRNA inh -37
Nc1ccc(N=Nc2ccccc2)c(N)n1	Ecoli rRNA inh -24
COc1ccc(Cl)cc1Nc1nc(-c2sc(NC(=O)c3ccco3)nc2C)cs1	SR-BI HDL uptake 89
CCN(CC)S(=O)(=O)c1ccc(NC(=O)C2CCCN(C(=O)c3ccc(Cl)cc3)C2)cc1 (configuration not stated)	Ecoli rRNA inh -23
COc1cc(-c2nc3n(n2)C(c2ccc(F)cc2)C2=C(CCCC2=O)N3)cc(OC)c1OC (configuration not stated)	Ecoli rRNA inh -27.2 (no result: Xi reactivation)
COc1ccc(NC(=O)c2cc(-c3ccc(OC)c(OC)c3)nc3ccccc23)c(OC)c1	SR-BI HDL uptake 94.7
CCOC(=O)c1ccc(NC2=CC(=O)CC(c3ccco3)C2)cc1 (configuration not stated)	Ecoli rRNA inh -22
Nc1ccc(N=Nc2ccccc2)c2ccccc12	none
CCC(=O)N(CCC(c1ccco1)C(C)C)Cc1ccccc1 (configuration not stated)	Ecoli rRNA inh -39
COc1cccc(NC(=O)CNC(=O)c2ccccc2)c1	none (no result: Xi reactivation, Ecoli rRNA inh)
COc1cccc(C(=O)Nc2cccc(-c3nc4ncccc4o3)c2C)c1	none (no result: Xi reactivation, Ecoli rRNA inh)
C/C(=N\Nc1nc2ccccc2[nH]1)c1ccc(N2CCOCC2)cc1	Ecoli rRNA inh -48.4
CCCNC(=O)c1ccccc1NC(=O)c1ccc2c(=O)n3c(nc2c1)CCC3	none
CCn1c(SCC(=O)Nc2cccc(NC(=O)c3ccco3)c2)nnc1-c1cccs1	none (no result: Xi reactivation, Ecoli rRNA inh)
Cc1nc2c(-c3ccccc3)c[nH]n2c(=O)c1Cc1ccccc1	Ecoli rRNA inh -20
CCCC(=O)Nc1sc(C)c(C)c1C(=O)Nc1cccc(C)c1	SR-BI HDL uptake 72 (no result: Xi reactivation)
O=C1NN(c2ccccc2)C(=O)C2C1C1C=CC2C12CC2 (configuration not stated)	PvdQ inh 53 (no result: Ecoli rRNA inh)

High-throughput results as filed in PubChem.
